Usually IC50 stands for the midpoint of a concentration-inhibition curve.

The source made the active and inactive calls. The calls are words filed in the database; no cut-off is given here.

The test system of one test is HeLa. Briefly: Cytotoxicity against human HeLa cells after 72 hrs by trypan blue assay. The class given is functional, cell-based. In outline:
(§1)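 A-431, HeLa and HL-60 cells at 4×10^4 per well, incubated 24 h. HeLa and A-431 then received fresh medium. Graded compound concentrations were added for a further 72 h at 37 °C, 5% CO2. Viability was counted by Trypan blue exclusion. IC50 is the concentration giving 50% reduction in cell number versus control: ≥3 independent experiments, triplicate samples, mean ± SD.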

The test system of test [1] is HUVEC. The test is described as follows: Antiangiogenic activity in HUVEC cocultured with human PaSMC assessed as inhibition of capillary-like network formation at 25 nM after 72 hrs. The format is functional, cell-based. In outline: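 RFP-expressing HUVEC (early passage, passage 5) co-seeded with pulmonary artery vSMC (5×10^4 PaSMC plus 10×10^3 HUVEC per well) in EGM-2, briefly spun at 200 g and allowed to attach for 3 h. Compounds were added at final 2–200 nM, two replicates per concentration, at 37 °C, 5% CO₂. Network was imaged at 72 h with automated imaging, and tube length was quantified by image analysis.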

The subject of another test is A-431. Briefly: Cytotoxicity against human A431 cells after 72 hrs by trypan blue assay. The format is functional, cell-based. The following applies: A-431, 72 h. In outline: as §1
Another test deals with HL-60. The test is described as follows: Cytotoxicity against human HL60 cells after 72 hrs by trypan blue assay. The format is functional, cell-based. The following applies: HL-60, 72 h. Put shortly: as §1
The next test deals with Nucleic Acid. The test is described as follows: Binding affinity to salmon testes DNA by linear flow dichroism analysis. The format is nucleic-acid assay. The conditions noted are these: Salmonidae. In outline: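 Salmon testes DNA (1.9 × 10^-3 M) in ETN buffer (10 mM Tris, 10 mM NaCl, 1 mM EDTA, pH 7). Linear dichroism spectra were recorded at 25 °C over a range of [drug]/[DNA] ratios on a spectropolarimeter converted for LD.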

Test [2] concerns yB8. Briefly: Induction apoptosis in mouse yB8 cells assessed as ROS production at 10 uM/L using DCFH-DA by flow cytometry relative to control. The format is functional, cell-based. In outline: (§2)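 Transgenic mouse cells exposed to compound at 10 µmol/L. ROS generation was measured by flow cytometry using the probe DCFH-DA.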
Test [3] is filed under the species Mus musculus. The test is described as follows: Cytotoxicity against mouse betaD5 cells after 24 to 96 hrs by MTS assay. The class given is functional, cell-based. In outline:
(§3)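 Mouse transgenic lines plated at 10^3 cells/well and left 24 h to attach. Drugs diluted in medium were added for 24 or 96 h. CellTiter 96 AQueous One (MTS) reagent was then added for 1 h at 37 °C, with absorbance read at 490 nm. Each condition was run in quintuplicate, and cytotoxicity was expressed as percent of controls.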
For orientation: Tetrazolium assays rely on reduction of a dye to a coloured formazan, in cell work by metabolically active cells.

Test [4] has as its system B3. The test is described as follows: Induction apoptosis in mouse B3 cells assessed as ROS production at 10 uM/L using DCFH-DA by flow cytometry relative to control. The class given is functional, cell-based. In outline: as §2
On the technique in general: In flow cytometry, cells or beads pass a laser one at a time.

Test [5] has as its system yA7. Briefly: Cytotoxicity against mouse yA7 cells after 24 to 96 hrs by MTS assay. The format is functional, cell-based. Put shortly:
as §3

Test [6] deals with Craf/Cmyc. Briefly: Induction apoptosis in mouse Craf/Cmyc cells assessed as ROS production at 10 uM/L using DCFH-DA by flow cytometry relative to control. The format is functional, cell-based. Put shortly:
as §2

Test [7] is filed under the species Mus musculus. Briefly: Induction apoptosis in mouse betaD5 cells assessed as ROS production at 10 uM/L using DCFH-DA by flow cytometry relative to control. The format is functional, cell-based. Put shortly: as §2
The subject of test [8] is yA7. Briefly: Induction apoptosis in mouse yA7 cells assessed as ROS production at 10 uM/L using DCFH-DA by flow cytometry relative to control. The format is functional, cell-based. Put shortly:
as §2

The test system of test [9] is yA3. Briefly: Induction apoptosis in mouse yA3 cells assessed as ROS production at 10 uM/L using DCFH-DA by flow cytometry relative to control. The format is functional, cell-based. In outline: as §2
Test [10] is filed under the species Mus musculus. Briefly: Cytotoxicity against mouse betaD10 cells after 24 to 96 hrs by MTS assay. The class given is functional, cell-based. In outline: as §3
The species named for the next test is Bos taurus. The test is described as follows: Inhibition of calf thymus topoisomerase 1-mediated relaxation of supercoiled pBR322 at 100 uM after 60 mins using ethidium bromide staining by agarose gel electrophoresis. Put shortly: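 Supercoiled pBR322 (0.25 µg) with 2 U calf thymus topoisomerase I and test compound, 60 min at 37 °C in 20 µl reaction buffer. Stopped with SDS/bromophenol blue/glycerol plus 50 µg/mL proteinase K, 30 min at 37 °C. Run on 1% agarose at room temperature, stained with ethidium bromide 1 µg/mL in TAE, imaged under UV.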

For test [11], the system named is A2C12. Briefly: Induction apoptosis in mouse A2C12 cells assessed as ROS production at 10 uM/L using DCFH-DA by flow cytometry relative to control. The class given is functional, cell-based. In outline: as §2
Another test relates to A2B1. Briefly: Cytotoxicity against mouse A2B1 cells after 24 to 96 hrs by MTS assay. The class given is functional, cell-based. In outline: as §3
The test system of test [12] is yD12. The test is described as follows: Cytotoxicity against mouse yD12 cells after 24 to 96 hrs by MTS assay. The class given is functional, cell-based. Put shortly:
as §3

For test [13], the system named is yB8. Briefly: Cytotoxicity against mouse yB8 cells after 24 to 96 hrs by MTS assay. The format is functional, cell-based. Put shortly:
as §3

Test [14] has as its target DNA topoisomerase 2-alpha (Homo sapiens) (UniProt P11388). Briefly: Inhibition of human recombinant topoisomerase 2alpha-mediated relaxation of supercoiled pBR322 at up to 100 uM after 60 mins using ethidium bromide staining by agarose gel electrophoresis. In outline:
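Supercoiled pBR322 (0.25 µg) with 1 U human recombinant topoisomerase IIα and test compound, 60 min at 37 °C in 20 µl reaction buffer. Stopped with SDS/bromophenol blue/glycerol plus 50 µg/mL proteinase K, 30 min at 37 °C. Separated on 1% agarose at room temperature, ethidium bromide stained (1 µg/mL, TAE), UV-visualized.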

The test system of test [15] is yA3. The test is described as follows: Cytotoxicity against mouse yA3 cells after 24 to 96 hrs by MTS assay. The class given is functional, cell-based. In outline: as §3
For another test, the system named is yD1. The test is described as follows: Induction apoptosis in mouse yD1 cells assessed as ROS production at 10 uM/L using DCFH-DA by flow cytometry relative to control. The class given is functional, cell-based. Put shortly: as §2
In test [16] the test system is HUVEC. The test is described as follows: Antiangiogenic activity in HUVEC cocultured with human PaSMC assessed as reduction of total tube length at 125 nM after 72 hrs. The format is functional. Set-up: scale not given: the % may be the effect or the level left. In outline: (§4)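 Primary HUVEC (passage 5, retrovirally labelled with RFP) and pulmonary artery vSMC (passage 5) co-seeded at 5×10^4 PaSMC plus 10×10^3 HUVEC per well in EGM-2, briefly spun at 200 g, attached 3 h. Compounds were then added at final 2–200 nM, two replicates per concentration. Networks formed over 72 h at 37 °C, 5% CO2, followed by automated imaging and image analysis of tube formation.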

Test [17] is filed under the species Mus musculus. The test is described as follows: Induction apoptosis in mouse betaD10 cells assessed as ROS production at 10 uM/L using DCFH-DA by flow cytometry relative to control. The format is functional, cell-based. In outline: as §2
Test [18] concerns A2C12. Briefly: Cytotoxicity against mouse A2C12 cells after 24 to 96 hrs by MTS assay. The class given is functional, cell-based. Put shortly:
as §3

For test [19], the system named is Craf/Cmyc. Briefly: Cytotoxicity against mouse Craf/Cmyc cells after 24 to 96 hrs by MTS assay. The class given is functional, cell-based. Put shortly:
as §3

In test [20] the test system is B3. The test is described as follows: Cytotoxicity against mouse B3 cells after 24 to 96 hrs by MTS assay. The class given is functional, cell-based. Put shortly:
as §3

Test [21] relates to HUVEC. Briefly: Antiangiogenic activity in HUVEC cocultured with human PaSMC assessed as morphological changes up to 200 nM after 72 hrs. The format is functional, cell-based. Put shortly:
as §4

The subject of test [22] is yD12. Briefly: Induction apoptosis in mouse yD12 cells assessed as ROS production at 10 uM/L using DCFH-DA by flow cytometry relative to control. The class given is functional, cell-based. Put shortly: as §2

DNA topoisomerase 2-alpha (Homo sapiens), sequence (P11388 whole entry): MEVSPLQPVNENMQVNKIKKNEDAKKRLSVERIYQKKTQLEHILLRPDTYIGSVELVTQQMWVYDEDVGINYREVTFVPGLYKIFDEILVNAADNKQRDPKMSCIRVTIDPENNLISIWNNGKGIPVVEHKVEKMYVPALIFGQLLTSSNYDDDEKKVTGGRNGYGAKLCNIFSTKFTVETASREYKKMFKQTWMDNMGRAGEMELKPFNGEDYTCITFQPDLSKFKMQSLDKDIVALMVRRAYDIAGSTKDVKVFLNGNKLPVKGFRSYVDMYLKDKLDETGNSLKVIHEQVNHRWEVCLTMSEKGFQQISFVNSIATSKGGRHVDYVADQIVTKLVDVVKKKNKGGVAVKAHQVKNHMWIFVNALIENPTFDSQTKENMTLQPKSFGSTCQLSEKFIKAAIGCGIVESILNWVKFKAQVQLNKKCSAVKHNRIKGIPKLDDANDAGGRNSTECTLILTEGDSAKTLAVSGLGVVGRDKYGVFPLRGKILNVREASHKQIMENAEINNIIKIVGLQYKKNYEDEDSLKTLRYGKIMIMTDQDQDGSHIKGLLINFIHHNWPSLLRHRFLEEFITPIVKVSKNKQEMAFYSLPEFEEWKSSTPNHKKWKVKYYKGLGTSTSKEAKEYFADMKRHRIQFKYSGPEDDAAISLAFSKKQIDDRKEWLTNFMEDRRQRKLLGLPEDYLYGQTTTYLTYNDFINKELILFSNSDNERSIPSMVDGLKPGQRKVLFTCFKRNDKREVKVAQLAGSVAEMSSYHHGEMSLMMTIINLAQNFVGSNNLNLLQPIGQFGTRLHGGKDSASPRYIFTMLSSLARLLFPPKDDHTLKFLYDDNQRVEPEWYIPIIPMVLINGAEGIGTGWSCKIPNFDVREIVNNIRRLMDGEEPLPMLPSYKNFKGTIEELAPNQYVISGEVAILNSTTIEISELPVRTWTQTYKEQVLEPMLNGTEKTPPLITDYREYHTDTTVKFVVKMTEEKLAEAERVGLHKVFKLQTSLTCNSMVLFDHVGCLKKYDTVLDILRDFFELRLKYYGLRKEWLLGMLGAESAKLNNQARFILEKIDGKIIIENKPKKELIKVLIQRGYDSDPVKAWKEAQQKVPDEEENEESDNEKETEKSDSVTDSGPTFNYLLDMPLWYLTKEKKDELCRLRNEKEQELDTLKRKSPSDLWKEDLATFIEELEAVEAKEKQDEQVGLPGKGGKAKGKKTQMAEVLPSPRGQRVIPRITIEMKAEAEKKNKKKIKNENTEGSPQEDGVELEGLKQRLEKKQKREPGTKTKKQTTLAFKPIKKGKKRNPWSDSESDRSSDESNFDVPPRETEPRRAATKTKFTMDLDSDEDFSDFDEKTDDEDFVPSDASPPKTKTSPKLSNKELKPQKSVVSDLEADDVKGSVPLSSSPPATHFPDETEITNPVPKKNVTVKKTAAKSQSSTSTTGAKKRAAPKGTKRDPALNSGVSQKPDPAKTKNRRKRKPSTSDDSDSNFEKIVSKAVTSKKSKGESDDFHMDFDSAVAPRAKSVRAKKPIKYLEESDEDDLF

Consider `CC[C@@]1(O)C(=O)OCc2c1cc1n(c2=O)Cc2cc3ccccc3nc2-1` [CAMPTOTHECIN], for which the IC50 in the test with HeLa turned out to be 8.9 nM; in the test with A-431 it was 11 nM; in the test with HL-60, 17 nM. In addition, in the test on HUVEC [1], the inhibition result is “Active”.
Turning to `CC[C@@]1(OC(=O)NCCNC(=O)CCCSSCCCC(=O)NCCNC(=O)O[C@]2(CC)C(=O)OCc3c2cc2n(c3=O)Cc3cc4ccccc4nc3-2)C(=O)OCc2c1cc1n(c2=O)Cc2cc3ccccc3nc2-1`, the outcome (in the test on Nucleic Acid; in the test filed under Bos taurus; in test [14]; with HUVEC [21]) was inactive. Also, the outcome in the test with yB8 [2], in the test filed under Mus musculus [3], with B3 [4], in the test on yA7 [5], in the test with Craf/Cmyc [6] and in the test filed under Mus musculus [7] was Active. In addition, the outcome in the test on yA7 [8], in the test with yA3 [9], in the test listed under Mus musculus [10], in the test on A2C12 [11], with A2B1 and in the test with yD12 [12] was Active. Besides, the outcome with yB8 [13], in the test on yA3 [15], in the test with yD1, in the test listed under Mus musculus [17], in the test with A2C12 [18] and with Craf/Cmyc [19] was Active. For the same compound, the result in the test with B3 [20] and in the test on yD12 [22] was Active. In addition, the IC50 in the test with HeLa was determined as 170 nM; in the test with A-431, 30 nM; in the test on HL-60, 290 nM. In the test on HUVEC [16], the Activity amounted to 50%.

These data come from ChEMBL document CHEMBL1629436, “Synthesis and biological evaluation of new camptothecin derivatives obtained by modification of position 20” (Bioorg Med Chem, 2010).
